Experiments:
Format in all cases: functional
Clostridioides difficile [1] = assay: Antimicrobial activity against Clostridium difficile isolated from intra-abdominal infection and pelvic inflammatory disease patients after 48 hrs by agar dilution method
Procedure, shortened: (§1)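 CLSI agar dilution on brucella blood agar supplemented with laked sheep blood, hemin and vitamin K. Inocula of about 1 × 10^5 CFU/spot were applied by Steers replicator, and plates were incubated 48 h at 35°C in an anaerobic glove box. MIC was the concentration giving marked growth reduction versus the anaerobic control plate. QC strains were included each run, and β-lactamase was detected by Cefinase disk.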

[2] = tested on: Prevotella melaninogenica; assay: Antimicrobial activity against beta lactamase-positive Prevotella melaninogenica isolated from intra-abdominal infection and pelvic inflammatory disease patients after 48 hrs by agar dilution method; procedure, shortened: as §1
Clostridium perfringens [3] = assay: Antimicrobial activity against Clostridium perfringens isolated from intra-abdominal infection and pelvic inflammatory disease patients after 48 hrs by time kill analysis
Procedure, shortened: (§2)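 Macrodilution in prereduced brucella broth with 5% laked horse blood cells, 5 μg/ml hemin and 1 μg/ml vitamin K1. Final inoculum 10^6 to 10^7 CFU/ml, prepared inside the anaerobe chamber. Vials incubated 48 h at 35°C in a shaking water bath. MIC read by inspecting the time-kill tubes, alongside an antibiotic-free growth control.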

[Clostridium] innocuum = Antimicrobial activity against Clostridium innocuum isolated from intra-abdominal infection and pelvic inflammatory disease patients after 48 hrs by agar dilution method; procedure, shortened: as §1
Porphyromonas levii = assay: Antimicrobial activity against Porphyromonas levii isolated from intra-abdominal infection and pelvic inflammatory disease patients after 48 hrs by agar dilution method; procedure, shortened: as §1
Finegoldia magna [4] = assay: Antimicrobial activity against Finegoldia magna isolated from intra-abdominal infection and pelvic inflammatory disease patients after 48 hrs by agar dilution method; procedure, shortened: as §1
Prevotella nigrescens = assay: Antimicrobial activity against beta lactamase-positive Prevotella nigrescens isolated from intra-abdominal infection and pelvic inflammatory disease patients after 48 hrs by agar dilution method; procedure, shortened: as §1
Clostridium cadaveris = assay: Antimicrobial activity against Clostridium cadaveris isolated from intra-abdominal infection and pelvic inflammatory disease patients after 48 hrs by agar dilution method; procedure, shortened: as §1
[5] = tested on: Peptostreptococcus anaerobius; assay: Antimicrobial activity against Peptostreptococcus anaerobius isolated from intra-abdominal infection and pelvic inflammatory disease patients after 48 hrs by agar dilution method; procedure, shortened: as §1
[6] = tested on: Paeniclostridium sordellii; assay: Antimicrobial activity against Clostridium sordellii isolated from intra-abdominal infection and pelvic inflammatory disease patients after 48 hrs by agar dilution method; settings: Paraclostridium sordellii; procedure, shortened: as §1
[7] = tested on: Clostridium paraputrificum; assay: Antimicrobial activity against Clostridium paraputrificum isolated from intra-abdominal infection and pelvic inflammatory disease patients after 48 hrs by agar dilution method; procedure, shortened: as §1
Prevotella buccae = assay: Antimicrobial activity against beta lactamase-positive Prevotella buccae isolated from intra-abdominal infection and pelvic inflammatory disease patients after 48 hrs by agar dilution method; settings: Segatella buccae; procedure, shortened: as §1
Clostridioides difficile [8] = assay: Antimicrobial activity against Clostridium difficile isolated from intra-abdominal infection and pelvic inflammatory disease patients after 48 hrs by time kill analysis; procedure, shortened: as §2
Fusobacterium mortiferum = assay: Antimicrobial activity against beta lactamase-positive Fusobacterium mortiferum isolated from intra-abdominal infection and pelvic inflammatory disease patients after 48 hrs by agar dilution method; procedure, shortened: as §1
Clostridium perfringens [9] = assay: Antimicrobial activity against Clostridium perfringens isolated from intra-abdominal infection and pelvic inflammatory disease patients after 48 hrs by agar dilution method
Procedure, shortened: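 CLSI agar dilution on brucella blood agar supplemented with laked sheep blood, hemin and vitamin K. Inoculum about 1 × 10^5 CFU/spot, applied by Steers replicator. Plates incubated 48 h at 35°C in an anaerobic glove box. MIC is the concentration giving marked growth reduction versus the anaerobic control plate. Standard QC strains included in each run.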

Anaerococcus prevotii = assay: Antimicrobial activity against Anaerococcus prevotii isolated from intra-abdominal infection and pelvic inflammatory disease patients after 48 hrs by agar dilution method; procedure, shortened: as §1
Bacteroides fragilis [10] = assay: Antimicrobial activity against beta lactamase-positive Bacteroides fragilis isolated from intra-abdominal infection and pelvic inflammatory disease patients after 48 hrs by time kill analysis
Procedure, shortened: (§3)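 The MIC was read by inspecting macrodilution time-kill tubes. Vials held prereduced brucella broth with 5% laked horse blood cells, hemin 5 μg/ml and vitamin K1 1 μg/ml. Final inoculum was 10^6–10^7 CFU/ml, prepared inside the anaerobe chamber. Vials were incubated 48 h at 35°C in a shaking water bath.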

Prevotella intermedia [11] = assay: Antimicrobial activity against beta lactamase-positive Prevotella intermedia isolated from intra-abdominal infection and pelvic inflammatory disease patients after 48 hrs by time kill analysis; procedure, shortened: as §3
[12] = tested on: Porphyromonas asaccharolytica; assay: Antimicrobial activity against Porphyromonas asaccharolyticus isolated from intra-abdominal infection and pelvic inflammatory disease patients after 48 hrs by agar dilution method; procedure, shortened: as §1
Phocaeicola vulgatus = assay: Antimicrobial activity against beta lactamase-positive Bacteroides vulgatus isolated from intra-abdominal infection and pelvic inflammatory disease patients after 48 hrs by agar dilution method; procedure, shortened: as §1
Prevotella disiens = assay: Antimicrobial activity against beta lactamase-positive Prevotella disiens isolated from intra-abdominal infection and pelvic inflammatory disease patients after 48 hrs by agar dilution method; procedure, shortened: as §1
Parvimonas micra = assay: Antimicrobial activity against Micromonas micros isolated from intra-abdominal infection and pelvic inflammatory disease patients after 48 hrs by agar dilution method; procedure, shortened: as §1
Prevotella intermedia [13] = assay: Antimicrobial activity against beta lactamase-positive Prevotella intermedia isolated from intra-abdominal infection and pelvic inflammatory disease patients after 48 hrs by agar dilution method; procedure, shortened: as §1
[14] = tested on: Parabacteroides distasonis; assay: Antimicrobial activity against beta lactamase-positive Bacteroides distasonis isolated from intra-abdominal infection and pelvic inflammatory disease patients after 48 hrs by agar dilution method; procedure, shortened: as §1
Anaerococcus tetradius = assay: Antimicrobial activity against Anaerococcus tetradius isolated from intra-abdominal infection and pelvic inflammatory disease patients after 48 hrs by agar dilution method; procedure, shortened: as §1
Porphyromonas gingivalis = assay: Antimicrobial activity against Porphyromonas gingivalis isolated from intra-abdominal infection and pelvic inflammatory disease patients after 48 hrs by agar dilution method; procedure, shortened: as §1
Bacteroides ovatus = assay: Antimicrobial activity against beta lactamase-positive Bacteroides ovatus isolated from intra-abdominal infection and pelvic inflammatory disease patients after 48 hrs by agar dilution method; procedure, shortened: as §1
Fusobacterium nucleatum = assay: Antimicrobial activity against beta lactamase-positive Fusobacterium nucleatum isolated from intra-abdominal infection and pelvic inflammatory disease patients after 48 hrs by agar dilution method; procedure, shortened: as §1
[15] = tested on: Fusobacterium necrophorum; assay: Antimicrobial activity against Fusobacterium necrophorum isolated from intra-abdominal infection and pelvic inflammatory disease patients after 48 hrs by agar dilution method; procedure, shortened: as §1
[16] = tested on: Peptoniphilus asaccharolyticus; assay: Antimicrobial activity against Peptoniphilus asaccharolyticus isolated from intra-abdominal infection and pelvic inflammatory disease patients after 48 hrs by agar dilution method; procedure, shortened: as §1
Finegoldia magna [17] = assay: Antimicrobial activity against beta lactamase-positive Finegoldia magna isolated from intra-abdominal infection and pelvic inflammatory disease patients after 48 hrs by time kill analysis; procedure, shortened: as §3
Prevotella corporis = assay: Antimicrobial activity against beta lactamase-positive Prevotella corporis isolated from intra-abdominal infection and pelvic inflammatory disease patients after 48 hrs by agar dilution method; procedure, shortened: as §1
Prevotella bivia = assay: Antimicrobial activity against beta lactamase-positive Prevotella bivia isolated from intra-abdominal infection and pelvic inflammatory disease patients after 48 hrs by agar dilution method; procedure, shortened: as §1
[18] = tested on: Paraclostridium bifermentans; assay: Antimicrobial activity against Clostridium bifermentans isolated from intra-abdominal infection and pelvic inflammatory disease patients after 48 hrs by agar dilution method; procedure, shortened: as §1
[19] = tested on: Bacteroides thetaiotaomicron; assay: Antimicrobial activity against beta lactamase-positive Bacteroides thetaiotaomicron isolated from intra-abdominal infection and pelvic inflammatory disease patients after 48 hrs by agar dilution method; procedure, shortened: as §1
Prevotella denticola = assay: Antimicrobial activity against beta lactamase-positive Prevotella denticola isolated from intra-abdominal infection and pelvic inflammatory disease patients after 48 hrs by agar dilution method; procedure, shortened: as §1
Bacteroides fragilis [20] = assay: Antimicrobial activity against beta lactamase-positive Bacteroides fragilis isolated from intra-abdominal infection and pelvic inflammatory disease patients after 48 hrs by agar dilution method; procedure, shortened: as §1
Thomasclavelia ramosa = assay: Antimicrobial activity against Clostridium ramosum isolated from intra-abdominal infection and pelvic inflammatory disease patients after 48 hrs by agar dilution method; procedure, shortened: as §1
[21] = tested on: Enterocloster clostridioformis; assay: Antimicrobial activity against Clostridium clostridioforme isolated from intra-abdominal infection and pelvic inflammatory disease patients after 48 hrs by agar dilution method; procedure, shortened: as §1
Fusobacterium varium = assay: Antimicrobial activity against Fusobacterium varium isolated from intra-abdominal infection and pelvic inflammatory disease patients after 48 hrs by agar dilution method; procedure, shortened: as §1

CCC[C@@H]1C[C@@H](C(=O)N[C@@H]([C@H]2O[C@H](SC)[C@H](O)[C@@H](O)[C@H]2O)[C@H](C)Cl)N(C)C1 [CLINDAMYCIN]
8 µg/mL: MIC50 (Clostridioides difficile [1]) | MIC [7] | MIC (Clostridioides difficile [8]) | MIC90 [19]
16 µg/mL: MIC90 (Fusobacterium varium)
0.016 µg/mL: MIC (Prevotella intermedia [11])
2 µg/mL: MIC50 (Finegoldia magna [4]) | MIC90 (Clostridium perfringens [9]) | MIC50 (Bacteroides ovatus)
≤ 0.016 µg/mL: MIC90 [2] | MIC (Porphyromonas levii) | MIC50 (Prevotella nigrescens) | MIC90 (Prevotella nigrescens) | MIC (Prevotella buccae) | MIC50 (Prevotella buccae) | MIC [12] | MIC50 (Prevotella disiens) | MIC50 (Prevotella intermedia [13]) | MIC (Porphyromonas gingivalis) | MIC (Prevotella corporis) | MIC50 (Prevotella corporis)
0.25 µg/mL: MIC90 [5] | MIC90 (Fusobacterium mortiferum) | MIC50 (Parvimonas micra) | MIC90 [15] | MIC (Finegoldia magna [17])
0.06 µg/mL: MIC (Fusobacterium mortiferum) | MIC50 (Fusobacterium mortiferum) | MIC50 [15] | MIC50 [16] | MIC [18] | MIC [21]
4 µg/mL: MIC50 [14] | MIC50 [19] | MIC90 (Bacteroides fragilis [20]) | MIC50 (Thomasclavelia ramosa) | MIC50 (Fusobacterium varium)
0.125 µg/mL: MIC (Clostridium perfringens [3]) | MIC (Anaerococcus prevotii) | MIC90 (Fusobacterium nucleatum)
1 µg/mL: MIC50 ([Clostridium] innocuum) | MIC [6] | MIC50 (Clostridium perfringens [9]) | MIC50 (Bacteroides fragilis [20])
> 16 µg/mL: MIC90 (Clostridioides difficile [1]) | MIC90 (Finegoldia magna [4]) | MIC90 [14] | MIC90 (Bacteroides ovatus) | MIC90 [16] | MIC90 (Prevotella bivia)
0.03 µg/mL: MIC50 [2] | MIC (Clostridium cadaveris) | MIC [5] | MIC50 [5] | MIC90 (Prevotella buccae) | MIC50 (Phocaeicola vulgatus) | MIC90 (Prevotella disiens) | MIC90 (Prevotella intermedia [13]) | MIC90 (Prevotella corporis) | MIC50 (Prevotella bivia) | MIC50 (Prevotella denticola) | MIC90 (Prevotella denticola)
0.5 µg/mL: MIC (Bacteroides fragilis [10]) | MIC90 (Phocaeicola vulgatus) | MIC90 (Parvimonas micra) | MIC (Anaerococcus tetradius) | MIC50 (Anaerococcus tetradius)

From ChEMBL document CHEMBL1151448, “Comparative antianaerobic activities of doripenem determined by MIC and time-kill analysis” (2008)
